Calls of active or inactive are those of the source. The rule behind the calls is not given here. A value given as a limit tells only on which side of the number the result lay.

For series [1], the system named is Trypanosoma cruzi. Description: Antitrypanosomal activity against Trypanosoma cruzi trypomastigotes after 24 hrs by MTT assay. It counts as functional. A digest of the protocol: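 T. cruzi trypomastigotes counted by hemocytometer, seeded at 1 × 10⁶ per well; compounds up to 100 µM for 24 h at 37 °C, 5% CO2. Viability from MTT conversion to formazan. Benznidazole positive control; GI50 with 95% CI.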
(In general: Formazan colour is commonly taken as a measure of viable cells.)

Series [2] can be described thus: Cytotoxicity against human K562 cells. The series is classed as cell-based.
The nature of series [3]: Lipophilicity, log P of the compound. The series is classed as physicochemical. Conditions: octanol/water.
A short description of series [4]: Selectivity index, ratio of GI50 for human K562 cells to GI50 for Plasmodium falciparum ITG2G1. It counts as toxicity, cell-based. Conditions: read-out: RatioGI50.
For series [5], the system named is Plasmodium falciparum. The experiment in a line: Antimalarial activity against Plasmodium falciparum ITG2G1. The series is classed as functional.
Series [6] is described as follows: Selectivity index, ratio of GI50 for human HL60 cells to GI50 for Leishmania infantum MHOM/BR/1972/LD promastigotes. The series is classed as toxicity, cell-based, HL-60. Conditions: read-out: RatioGI50.
In series [7] the test system is Trypanosoma brucei. Description: Antitrypanosomal activity against Trypanosoma brucei TC211 after 24 hrs by alamar blue assay. It counts as functional. Conditions: TC211, 24 h. A digest of the protocol:
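Bloodstream T. brucei TC211 in Baltz medium with 16.7% heat-inactivated FBS, seeded at 10⁴ cells/mL with compounds in DMSO (final 0.5%; DMSO-only controls). Alamar Blue added after 24 h, then 48 h incubation; absorbance 570 nm, reference 630 nm. Melarsoprol positive control; GI50 with 95% CI.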
On the technique in general: Alamar Blue is a resazurin reagent that responds to reducing activity.

Series [8] is described as follows: Selectivity index, ratio of GI50 for human HL60 cells to GI50 for Trypanosoma cruzi trypomastigotes. It counts as toxicity, cell-based, HL-60. The note with it: read-out: RatioGI50.
Series [9] is described as follows: Selectivity index, ratio of GI50 for human HL60 cells to GI50 for Trypanosoma brucei TC211. Conditions: read-out: RatioGI50. It counts as toxicity, cell-based, HL-60.
The subject of series [10] is Leishmania infantum. The experiment in a line: Antileishmanial activity against Leishmania infantum MHOM/BR/1972/LD promastigotes after 48 hrs by MTT assay. It counts as functional.
Series [11] can be described thus: Cytotoxicity against human HL60 cells by alamar blue assay. The series is classed as cell-based, HL-60. The method, boiled down: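 HL-60 cells in RPMI 1640 with 2 mM L-glutamine and 16.7% FBS at 37 °C, 5% CO2, seeded at 10⁵ cells/mL. Viability with Alamar Blue read as in the T. brucei assay (570 nm, reference 630 nm); GI50.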
For series [12], the system named is Trypanosoma brucei. The experiment in a line: Iron cheating activity in Trypanosoma brucei bloodstream forms assessed as increase in fluorescein-labeled transferrin at 50 uM in presence of 16.7% heat inactivated FBS after 24 hrs by flow cytometry relative to untreated control. It counts as functional. A digest of the protocol:
(§1)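 Bloodstream T. brucei (5 × 10⁵/mL) exposed 24 h in Baltz medium/16.7% heat-inactivated FBS to 50 µM chelator, 25 µM DFO or DMSO control. Washed cells then given 50 µg/mL fluorescein-transferrin in Baltz/2% BSA for 2 h, washed, fixed in 2% formaldehyde/0.05% glutaraldehyde, analysed by flow cytometry.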
For orientation: Flow cytometry measures light scatter and fluorescence of single cells or particles in a stream.

Series [13] relates to Trypanosoma brucei. The experiment in a line: Antitrypanosomal activity against Trypanosoma brucei TC211 after 24 hrs in presence of FeCl3 by alamar blue assay. It counts as functional, organism-based.
Series [14] can be described thus: Iron cheating activity assessed as pFe3+ value at pH 7.45 by spectrophotometry. The series is classed as functional. The method, boiled down:
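Automated spectrophotometric titration at 25 °C, 0.1 M KCl, pH 2–12 in 0.1-unit steps, 5 min equilibration for stability constants, 50 mm cuvette; […], total iron 1 mM; data fitted with pHab; pFe³⁺ defined at 10⁻⁶ M metal and 10⁻⁵ M ligand.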

Series [15] concerns Trypanosoma brucei. Description: Iron cheating activity in Trypanosoma brucei bloodstream forms assessed as increase in fluorescein-labeled transferrin at 25 uM in presence of 16.7% heat inactivated FBS after 24 hrs by flow cytometry relative to untreated control. The series is classed as functional. The method, boiled down: as §1
In series [16] the test system is Leishmania infantum. Description: Antileishmanial activity against Leishmania infantum MHOM/BR/1972/LD intracellular amastigotes at 60 uM after 120 hrs by light microscopy.
For series [17], the system named is Trypanosoma cruzi. Description: Antitrypanosomal activity against Trypanosoma cruzi trypomastigotes after 24 hrs by MTT assay relative to Chloroquine. It counts as functional.
Series [18] has as its system Trypanosoma brucei. Description: Antitrypanosomal activity against Trypanosoma brucei TC211 after 24 hrs by alamar blue assay relative to Chloroquine. The series is classed as functional.
Series [19] relates to Trypanosoma cruzi. The experiment in a line: Antitrypanosomal activity against Trypanosoma cruzi trypomastigotes after 24 hrs by MTT assay relative to Deferiprone. The series is classed as functional.
Series [20] relates to Trypanosoma brucei. Description: Antitrypanosomal activity against Trypanosoma brucei TC211 after 24 hrs by alamar blue assay relative to Deferiprone. It counts as functional.

`O=C(Cn1ccnc1[N+](=O)[O-])NCc1ccccc1` [BENZNIDAZOLE] displayed a GI50 in series [1] of 441 µM.
On to `Cc1cc(NC(=O)CCCn2ccc(=O)c(O)c2C)c2ccccc2n1`, for which the GI50 in series [2] was 128 µM; in series [5] it was 6 µM. Moreover, the log partition coefficient (logP) in series [3] worked out at 1.28. The selectivity ratio in series [4] is 21.
Take `CCCCCCCCn1ccc(=O)c(O)c1C`: the figures for the selectivity ratio in series [6], in series [8] and in series [9] were 4, 4 and 3, respectively. For the same compound, the GI50 in [7] was 3.6 µM; in [10], 3.2 µM; in [1] it was 3 µM; in series [11], 11.2 µM.
In the case of `CCCCCCCCCCn1ccc(=O)c(O)c1C`, the selectivity ratio worked out at 9 in series [6], 8 in series [8] and 5 in [9]. The GI50 came out at 1.4 µM in series [7], 0.7 µM in [10], 0.8 µM in series [1] and 6.3 µM in [11].
With `C[C@@H]1[C@H](O)[C@@H](C)/C=C/C=C/C=C/C=C/C=C/C=C/C=C/[C@H](O[C@@H]2O[C@H](C)[C@@H](O)[C@H](N)[C@@H]2O)C[C@@H]2O[C@](O)(C[C@@H](O)C[C@@H](O)[C@H](O)CC[C@@H](O)C[C@@H](O)CC(=O)O[C@H]1C)C[C@H](O)[C@H]2C(=O)O` [AMPHOTERICIN B], the GI50 in [10] came out at 0.17 µM.
`Cc1c(O)c(=O)ccn1CCCCNc1ccnc2ccccc12`: the “fold change (FC)” value in series [12] is recorded as 1.6. Moreover, the GI50 is 27.1 µM in series [2]; 7.6 µM in series [7]; more than 100 µM in [10]; 1.6 µM in [5]; more than 100 µM in series [1]; more than 100 µM in series [11]. The compound further had a logP in series [3] of 1.25. Also, the selectivity ratio in series [4] is 17; in series [9] it was more than 13. Moreover, the result in series [13] was inactive.
As for `CC(=O)N(O)CCCCCNC(=O)CCC(=O)N(O)CCCCCNC(=O)CCC(=O)N(O)CCCCCN` [DEFEROXAMINE], the GI50 in series [2] turned out to be 33.1 µM; in series [7], 2.9 µM; in series [10], 150 µM; in series [5], 28 µM; in [11], 18.4 µM. Moreover, the Activity in series [14] came to 26.6. In addition, the “fold change (FC)” value in [15] is 2.
Consider `Cc1c(O)c(=O)ccn1CCN`, for which the GI50 in series [7] was more than 100 µM; in series [10], more than 100 µM; in series [1], more than 100 µM; in series [11] it was 111 µM.
Take `Cc1cc(NCCCCn2ccc(=O)c(O)c2C)c2ccccc2n1`: the results for the GI50 in [2] and in series [5] were 204 µM and 9 µM, respectively. Further, the Activity in series [14] came out at 21.1. This compound displayed a logP in series [3] of -0.48. Moreover, the selectivity ratio in series [4] is 23.
In [3], `Cc1c(O)c(=O)ccn1CCCNc1ccnc2cc(Cl)ccc12` gave a logP of 1.32.
As for `Cc1c(O)c(=O)ccn1CCNc1ccnc2cc(Cl)ccc12`, the GI50 in series [2] came out at 182 µM; in series [5], 7 µM. Besides, in [3], the logP was found to be 1.08. In addition, the selectivity ratio in series [4] was 26.
In the case of `NCCCCNc1ccnc2cc(Cl)ccc12`, the GI50 in [7] is 15.8 µM; in series [10] it was 42.4 µM; in [1] it was 46.3 µM; in series [11], more than 100 µM.
Turning to `Nc1nc(N)nc(Nc2ccc([As]3SCC(CO)S3)cc2)n1` (configuration not stated) [MELARSOPROL], halving of growth in series [7] (GI50) required 0.0038 µM.
As to `Cc1c(O)c(=O)ccn1C` [DEFERIPRONE], the GI50 is more than 100 µM in series [7]; more than 100 µM in series [10]; 67 µM in series [5]; more than 100 µM in series [1]; more than 100 µM in series [11]. The Activity in series [14] was determined as 19.3.
Take `CCN(CC)CCCC(C)Nc1ccnc2cc(Cl)ccc12` (configuration not stated) [CHLOROQUINE]: the figures for the GI50 in series [7], in [10] and in series [1] were 15.6 µM, 3.7 µM and 22.2 µM, respectively.
For the compound `Cc1c(O)c(=O)ccn1CCCCNc1ccnc2cc(Cl)ccc12`, the selectivity ratio was found to be 2 in series [6], 8 in [8], 16 in series [4] and 13 in series [9]. Besides, the 50% growth inhibitory concentration (GI50) in series [2] was 38.2 µM; in series [7], 3.8 µM; in [10], 27.1 µM; in series [5], 2.4 µM; in [1], 6.5 µM; in series [11], 50.3 µM. Also, in series [16], the result was inactive. Also, the Ratio was 4 in series [17], 4 in series [18], more than 15 in series [19] and more than 25 in series [20]. In [3], the logP is 1.4.

By GI50 is commonly meant the concentration at which growth is held to half of that of the control. Read a low GI50 as more potent growth inhibition. One may read the logP as a log measure of how a compound divides between an organic and an aqueous phase. Low values mean lower lipophilicity, high ones higher lipophilicity.

Source of the values: ChEMBL document CHEMBL2331350, “Conjugation to 4-aminoquinoline improves the anti-trypanosomal activity of Deferiprone-type iron chelators” (Bioorg Med Chem, 2013).
